Reference: ChEMBL document CHEMBL2176870 (J Med Chem, 2012)
Values after ≈ are worked out from the molar mass of the structure shown. Active and inactive are the calls of the source. No cut-off for these calls is given here.

How the values were obtained:
Neisseria gonorrhoeae = test: Antibacterial activity against Neisseria gonorrhoeae; format: functional
[1] = Terminal elimination half life in Sprague-Dawley rat liver at 2 x 50 mg/kg, iv; format: ADME, organism-based; design: dose 50 mg/kg, route intravenous; conditions: read-out: beta t1/2 (converted)
Summary of the method: (§1)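 Female Sprague–Dawley rats given two iv doses of 50 mg/kg. Levels measured in plasma, liver, kidney, brain, heart and lung. Cmax reported as ng/g for tissue and ng/mL for plasma; AUC(0–∞) as ng·h/mL. Half-life is the terminal elimination value.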

[2] = Thermodynamic aqueous solubility of the compound in 1 to 5% of glucose; format: physicochemical; conditions: 1 to 5% glucose in water; read-out: Therm_solubility
Summary of the method: (§2)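 Solubility measured in an aqueous solution containing 20% hydroxypropyl-β-cyclodextrin together with 1–5% glucose.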

Neisseria meningitidis = test: Antibacterial activity against Neisseria meningitidis; format: functional
[3] = tested on: Staphylococcus haemolyticus; test: Antibacterial activity against methicillin-resistant Staphylococcus haemolyticus; format: functional
[4] = Thermodynamic aqueous solubility of the compound in 20% hydroxypropyl-beta-cyclodextrin; format: physicochemical; conditions: 20% hydroxypropyl-beta-cyclodextrin in water; read-out: Therm_solubility; summary of the method: as §2
[5] = tested on: Staphylococcus epidermidis; test: Antibacterial activity against methicillin-resistant Staphylococcus epidermidis; format: functional
Haemophilus influenzae = test: Antibacterial activity against Haemophilus influenzae; format: functional
[6] = Cmax in Sprague-Dawley rat plasma at 2 x 50 mg/kg, iv; format: ADME, organism-based; design: dose 50 mg/kg, route intravenous; summary of the method: as §1
[7] = Cmax in Sprague-Dawley rat liver at 2 x 50 mg/kg, iv; format: ADME, organism-based; design: dose 50 mg/kg, route intravenous; summary of the method: as §1
[8] = Inhibition of cytochrome P450; format: ADME
Staphylococcus aureus [9] = test: Antibacterial activity against methicillin-resistant Staphylococcus aureus NRS385; format: functional
Summary of the method: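 CLSI broth microdilution: serial 2-fold dilutions from 0.06 to 64 μg/mL in cation-adjusted Mueller–Hinton broth, inoculum 5 × 10^5 CFU/mL, 35 °C for 18 h. MIC is the lowest concentration with no visible growth.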

Staphylococcus aureus [10] = test: Antibacterial activity against methicillin-resistant Staphylococcus aureus; format: functional
[11] = Cmax in Sprague-Dawley rat kidney at 2 x 50 mg/kg, iv; format: ADME, organism-based; design: dose 50 mg/kg, route intravenous; summary of the method: as §1
[12] = AUC (0 to infinity) in Sprague-Dawley rat lung at 2 x 50 mg/kg, iv; format: ADME, organism-based; design: time infinity, dose 50 mg/kg, route intravenous; summary of the method: as §1
Staphylococcus aureus [13] = test: Antibacterial activity against methicillin-resistant Staphylococcus aureus NRS384 assessed as killing activity at 600 to 1200 mg q6h with prolonged infusion of 2 hrs; format: functional, organism-based
[14] = Thermodynamic aqueous solubility of the compound at pH 7.4; format: physicochemical; conditions: buffer, read-out: Therm_solubility
Staphylococcus aureus [15] = test: Antibacterial activity against methicillin-resistant Staphylococcus aureus NRS384 infected in Swiss mouse; format: functional
Summary of the method: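 Murine lethal systemic infection by intraperitoneal MRSA challenge. A single subcutaneous dose was given 5 min after infection.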

With `CCc1cc(O)c(Oc2ccc(C(N)=O)cc2F)cc1F` the MIC90 (Neisseria gonorrhoeae) was 0.25 µg/mL (≈ 0.852 µM), the half-life [1] was 9.2 h and the solubility thermodynamic [2] was 11.3 mg/mL (≈ 38500 µM). For the same compound, the MIC90 (Neisseria meningitidis) was 0.25 µg/mL (≈ 0.852 µM), the MIC90 [3] was 0.5 µg/mL (≈ 1.7 µM) and the solubility thermodynamic [4] was 11.3 mg/mL (≈ 38500 µM). For the same compound, the MIC90 [5] was 2 µg/mL (≈ 6.82 µM), the MIC90 (Haemophilus influenzae) was 0.5 µg/mL (≈ 1.7 µM) and the Cmax [6] was 30400 ng/mL. For the same compound, the Cmax [7] was 51700 ng/g, the “inhibition (INH)” value [8] was “Active” and the MIC (Staphylococcus aureus [9]) was 0.06 µg/mL (≈ 0.205 µM). The MIC90 (Staphylococcus aureus [10]) was 0.12 µg/mL (≈ 0.409 µM), the Cmax [11] was 63000 ng/g and the AUC(0-inf) [12] was 18400 ng·h/mL. For the same compound, the Activity (Staphylococcus aureus [13]) was “Active”, the solubility thermodynamic [14] was 0.02 mg/mL (≈ 68.2 µM) and the ED50 (Staphylococcus aureus [15]) was 45.1 mg/kg.
